Experimental data as given in ChEMBL document CHEMBL1145864, “Synthesis and structure-activity relationship of a new series of COX-2 selective inhibitors: 1,5-diarylimidazoles” (J Med Chem, 2003).

Assays:
[1] = target: Prostaglandin G/H synthase 1 (Homo sapiens, UniProt P23219); type: cell-based, U-937
Rattus norvegicus [2] = experiment: In vivo anti-inflammatory activity determined by rat carrageenan paw edema method at 10 mg/kg perorally; type: functional; conditions: route oral
Rattus norvegicus [3] = experiment: In vivo anti-inflammatory activity by air pouch model at 1 mg/kg perorally in rat.; type: functional; conditions: route oral
In short: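 Rat air pouch: sterile air (20 mL) was injected subcutaneously, with 10 mL refills every 2 days. On day 7, 2 mL of 1% lambda-carrageenan in saline was injected into the pouch. Compound was given orally (suspension in 1% CMC/Tween-80, 10 mL/kg) 0.5 h before carrageenan. At 6 h, exudate was collected and centrifuged, and supernatant PGE2 was measured by ELISA.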

[4] = target: T1, Prostaglandin G/H synthase 2 (Homo sapiens) (UniProt P35354); conditions: Blood; at 1 µM
T1 sequence (whole entry): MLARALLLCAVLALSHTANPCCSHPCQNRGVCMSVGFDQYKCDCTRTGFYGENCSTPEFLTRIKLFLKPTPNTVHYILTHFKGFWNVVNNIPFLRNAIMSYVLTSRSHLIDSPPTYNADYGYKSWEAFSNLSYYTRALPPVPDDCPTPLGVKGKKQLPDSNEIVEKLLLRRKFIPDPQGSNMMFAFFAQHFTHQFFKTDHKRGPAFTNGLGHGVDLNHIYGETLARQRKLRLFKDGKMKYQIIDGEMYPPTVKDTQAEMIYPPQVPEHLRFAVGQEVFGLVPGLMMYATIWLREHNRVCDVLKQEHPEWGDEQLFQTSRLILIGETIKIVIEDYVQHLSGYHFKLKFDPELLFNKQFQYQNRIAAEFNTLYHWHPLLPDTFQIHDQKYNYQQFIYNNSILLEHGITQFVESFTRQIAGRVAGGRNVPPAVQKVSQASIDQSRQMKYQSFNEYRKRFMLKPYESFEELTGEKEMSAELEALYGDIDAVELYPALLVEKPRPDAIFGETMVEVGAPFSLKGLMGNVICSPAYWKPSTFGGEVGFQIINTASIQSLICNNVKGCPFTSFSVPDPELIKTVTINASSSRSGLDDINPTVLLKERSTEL

[5] = target: T1, Prostaglandin G/H synthase 2 (Homo sapiens); conditions: Blood; at 10 µM

Prostaglandin G/H synthase 1, sequence (P23219 whole entry): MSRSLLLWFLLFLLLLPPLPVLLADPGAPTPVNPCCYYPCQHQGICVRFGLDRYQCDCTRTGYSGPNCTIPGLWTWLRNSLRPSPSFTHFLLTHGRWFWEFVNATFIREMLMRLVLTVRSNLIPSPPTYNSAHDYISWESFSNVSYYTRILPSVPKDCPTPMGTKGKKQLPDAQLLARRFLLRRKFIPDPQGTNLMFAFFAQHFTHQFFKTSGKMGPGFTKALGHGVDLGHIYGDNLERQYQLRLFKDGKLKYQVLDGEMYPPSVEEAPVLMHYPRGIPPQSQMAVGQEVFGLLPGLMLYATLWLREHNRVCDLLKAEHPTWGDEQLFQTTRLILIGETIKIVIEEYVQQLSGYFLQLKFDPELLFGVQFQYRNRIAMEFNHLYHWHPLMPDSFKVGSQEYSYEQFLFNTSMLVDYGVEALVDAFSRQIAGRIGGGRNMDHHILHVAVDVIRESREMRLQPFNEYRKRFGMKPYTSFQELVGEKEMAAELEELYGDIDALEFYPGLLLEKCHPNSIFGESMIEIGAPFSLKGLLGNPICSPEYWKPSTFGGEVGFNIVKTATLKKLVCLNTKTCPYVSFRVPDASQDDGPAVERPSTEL

IC50 [1] [µM] | inhibition [4] [%] | inhibition [5] [%] | Compound | inhibition in vivo at 10 mg/kg (Rattus norvegicus [2]) [%] | inhibition in vivo at 1 mg/kg (Rattus norvegicus [3]) [%]
> 10 | – | – | CC(=O)Nc1ccc(-c2c(Cl)ncn2-c2ccc(S(C)(=O)=O)cc2)cc1 | – | –
> 10 | 85.6 | 100 | CS(=O)(=O)c1ccc(-c2cnc(Cl)n2-c2ccc(F)cc2)cc1 | 20.4 | 55.2
> 10 | – | 2.4 | CS(=O)(=O)c1ccc(-n2c(CO)nc(Cl)c2-c2ccc(F)cc2)cc1 | – | –
> 10 | 100 | 100 | COc1ccc(-c2c(Cl)ncn2-c2ccc(S(C)(=O)=O)cc2)cc1C | 21.4 | 75.6
100 | 66.2 | 100 | CS(=O)(=O)c1ccc(-n2cnc(Cl)c2-c2ccccc2F)cc1 | 21.5 | –
0.11 | 69.9 | 65.5 | CS(=O)(=O)c1ccc(-n2cnc(Cl)c2-c2ccc3c(c2)CCO3)cc1 | 29 | –
> 10 | – | 27.4 | CS(=O)(=O)c1ccc(-n2c(-c3ccc(F)cc3)cnc2CO)cc1 | – | –
> 10 | – | 59.9 | CC1Cc2cc(-c3c(Cl)ncn3-c3ccc(S(C)(=O)=O)cc3)ccc2O1 (stereo not given) | – | –
> 10 | 0 | – | CCCOc1ccc(-c2c(Cl)ncn2-c2ccc(S(C)(=O)=O)cc2)cc1 | – | –
> 10 | – | 60.5 | CS(=O)(=O)c1ccc(-n2cnc(Cc3ccccc3)c2-c2ccc(F)cc2)cc1 | – | –
1.3 | 100 | 100 | COc1ccc(-c2c(Cl)ncn2-c2ccc(S(C)(=O)=O)cc2)cc1 | 33.4 | –
> 10 | 70 | 100 | CC(C)c1ccc(-c2c(Cl)ncn2-c2ccc(S(C)(=O)=O)cc2)cc1 | 17 | –
> 10 | – | – | CS(=O)(=O)c1ccc(-n2c(-c3ccc(F)cc3)cnc2Cl)cc1 | – | –
> 10 | 77.1 | 100 | COc1cc(-c2c(Cl)ncn2-c2ccc(S(C)(=O)=O)cc2)ccc1C | 9.2 | –
> 10 | – | 3.8 | CCc1ncn(-c2ccc(S(C)(=O)=O)cc2)c1-c1ccc(F)cc1 | – | –
> 10 | – | 3.4 | C=CCc1ncn(-c2ccc(S(C)(=O)=O)cc2)c1-c1ccc(F)cc1 | – | –
> 10 | – | 15.3 | CS(=O)(=O)c1ccc(-c2c(Cl)ncn2-c2ccc(F)cc2)cc1 | – | –
> 10 | 74.9 | 100 | CS(=O)(=O)c1ccc(-n2cnc(Cl)c2-c2cccnc2)cc1 | 19 | –
> 10 | – | 64.4 | CCCCCc1ncn(-c2ccc(S(C)(=O)=O)cc2)c1-c1ccc(F)cc1 | – | –
> 10 | – | 0 | CS(=O)(=O)c1ccc(-n2c(-c3ccc(F)cc3)cnc2C(=O)c2ccccc2)cc1 | – | –

IC50 [1] [µM] | inhibition [4] [%] | inhibition [5] [%] | Compound | inhibition in vivo at 10 mg/kg (Rattus norvegicus [2]) [%] | inhibition in vivo at 1 mg/kg (Rattus norvegicus [3]) [%]
4 | – | 100 | Cc1cc(-c2c(Cl)ncn2-c2ccc(S(C)(=O)=O)cc2)ccc1Cl | – | –
23.8 | 79.6 | 100 | CS(=O)(=O)c1ccc(-n2cnc(Cl)c2-c2ccc(F)cc2F)cc1 | 8.6 | –
> 10 | – | 68 | Cc1ncc(-c2ccc(S(C)(=O)=O)cc2)n1-c1ccc(F)cc1 | 21.7 | –
> 1 | – | – | CS(=O)(=O)c1ccc(-n2cnc(Cl)c2-c2cc3ccccc3o2)cc1 | – | –
> 10 | – | 51.6 | CS(=O)(=O)c1ccc(-c2c(Cl)nc(Cl)n2-c2ccc(F)cc2)cc1 | – | –
> 10 | 96.5 | 95.2 | CCOc1ccc(-c2c(Cl)ncn2-c2ccc(S(C)(=O)=O)cc2)cc1F | 14.1 | –
15.5 | 26.8 | 99.9 | CCOc1ccc(-c2c(Cl)ncn2-c2ccc(S(N)(=O)=O)cc2)cc1Cl | 18.5 | –
> 10 | – | 95 | CS(=O)(=O)c1ccc(-c2cnc(C(=O)c3ccccc3)n2-c2ccc(F)cc2)cc1 | – | –
> 10 | – | 27.5 | Cc1nc(Cl)c(-c2ccc(F)cc2)n1-c1ccc(S(C)(=O)=O)cc1 | – | –
> 10 | – | 39.1 | COC(=O)c1ncc(-c2ccc(S(C)(=O)=O)cc2)n1-c1ccc(F)cc1 | – | –
> 10 | – | 0 | CS(=O)(=O)c1ccc(-n2c(Cl)nc(Cl)c2-c2ccc(F)cc2)cc1 | – | –
> 10 | 76.7 | 97.3 | CCSc1ccc(-c2c(Cl)ncn2-c2ccc(S(C)(=O)=O)cc2)cc1 | 12.3 | –
> 10 | – | 8.1 | CS(=O)(=O)c1ccc(-c2cnc(CO)n2-c2ccc(F)cc2)cc1 | – | –
76 | 57 | 100 | CCOc1ccc(-c2c(Cl)ncn2-c2ccc(S(N)(=O)=O)cc2)cc1F | 30.3 | –
1.2 | – | 99.9 | COc1ccc(-c2c(Cl)ncn2-c2ccc(S(N)(=O)=O)cc2)cc1Cl | 24 | –
0.9 | 49 | 88.5 | CSc1ccc(-c2c(Cl)ncn2-c2ccc(S(C)(=O)=O)cc2)cc1 | 21.7 | –
> 10 | – | – | CCS(=O)(=O)c1ccc(-c2c(Cl)ncn2-c2ccc(S(C)(=O)=O)cc2)cc1 | – | –
> 10 | 51.9 | 100 | CS(=O)(=O)c1ccc(-n2cnc(Cl)c2-c2cccc(F)c2)cc1 | 22.8 | –
> 10 | – | 61.6 | CS(=O)(=O)c1ccc(-n2cnc(Cl)c2-c2cc(F)cc(F)c2)cc1 | – | –
0.11 | 100 | 100 | COc1ccc(-c2c(Cl)ncn2-c2ccc(S(C)(=O)=O)cc2)c(F)c1 | 33 | –

IC50 [1] [µM] | inhibition [4] [%] | inhibition [5] [%] | Compound | inhibition in vivo at 10 mg/kg (Rattus norvegicus [2]) [%] | inhibition in vivo at 1 mg/kg (Rattus norvegicus [3]) [%]
> 10 | – | 36 | CS(=O)(=O)c1ccc(-c2c(Br)ncn2-c2ccc(F)cc2)cc1 | – | –
> 10 | – | 42.6 | Cc1nc(Cl)n(-c2ccc(F)cc2)c1-c1ccc(S(C)(=O)=O)cc1 | – | –
> 1 | – | – | CS(=O)(=O)c1ccc(-n2cnc(Cl)c2-c2cc(Br)co2)cc1 | – | –
> 10 | – | 71.6 | CS(=O)(=O)c1ccc(-n2cnc(Cl)c2-c2ccc(N)cc2)cc1 | 15.3 | –
> 10 | 37.3 | 99.8 | COc1c(Cl)cc(-c2c(Cl)ncn2-c2ccc(S(C)(=O)=O)cc2)cc1Cl | 16.5 | –
> 10 | – | 56.9 | CS(=O)(=O)c1ccc(-n2cncc2-c2ccc(F)cc2)cc1 | – | –
> 10 | – | 16.8 | CS(=O)(=O)c1ccc(-c2cnc(CF)n2-c2ccc(F)cc2)cc1 | – | –
> 10 | – | 70.9 | CS(=O)(=O)c1ccc(-c2cnc(C=O)n2-c2ccc(F)cc2)cc1 | 27.5 | –
> 10 | 85.2 | 100 | CS(=O)(=O)c1ccc(-n2cnc(Br)c2-c2ccc(F)cc2)cc1 | – | 91.4
> 10 | – | – | CS(=O)(=O)c1ccc(-n2cnc(Cl)c2-c2ccc(OC(F)(F)F)cc2)cc1 | – | –
> 10 | – | – | CC(C)Oc1ccc(-c2c(Cl)ncn2-c2ccc(S(C)(=O)=O)cc2)cc1 | – | –
> 10 | 88.4 | 100 | CS(=O)(=O)c1ccc(-n2cnc(Cl)c2-c2ccc(Cl)cc2)cc1 | 9.1 | –
> 10 | 100 | 100 | CCOc1ccc(-c2c(Cl)ncn2-c2ccc(S(C)(=O)=O)cc2)cc1 | 16.3 | –
> 10 | 47.7 | 100 | CCOc1ccc(-c2c(Cl)ncn2-c2ccc(S(C)(=O)=O)cc2)cc1Cl | 2 | –
> 10 | – | 63.4 | CS(=O)(=O)c1ccc(-c2cncn2-c2ccc(F)cc2)cc1 | – | –
> 10 | 34.5 | 86.5 | Cc1ncn(-c2ccc(S(C)(=O)=O)cc2)c1-c1ccc(F)cc1 | – | 45
> 10 | 60 | 91.9 | CCCc1ccc(-c2c(Cl)ncn2-c2ccc(S(C)(=O)=O)cc2)cc1 | 0 | –
> 10 | – | 0 | CCOc1cc(OCC)cc(-c2c(Cl)ncn2-c2ccc(S(C)(=O)=O)cc2)c1 | – | –
> 10 | 19.6 | 97.6 | NS(=O)(=O)c1ccc(-n2cnc(Cl)c2-c2ccc(Cl)nc2)cc1 | 18.1 | –
